Legend:
[1] = tested on: Plasmodium falciparum; assay: Antiplasmodial activity against Plasmodium falciparum FcB1 as [3H]hypoxanthine uptake after 24 hrs; type: functional, organism-based
Method in brief: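 Chloroquine-resistant FcB1/Colombia P. falciparum, asynchronous cultures at 1% parasitemia, 1.5% final hematocrit. Compounds taken from 10 µg/mL DMSO solution, diluted in culture medium; 24 h at 37 °C in candle jar, then 0.5 µCi [3H]hypoxanthine per well, further 24 h. Freeze-thaw, harvest onto glass fibre filters, scintillation count; inhibition vs same-plate untreated control; IC50 by Desjardins method.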

[2] = tested on: KB; assay: Cytotoxicity against human KB cells after 72 hrs by neutral red staining; type: functional, cell-based
Method in brief: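 Human nasopharynx carcinoma KB cells (3 × 10^3 cells/mL) in D-MEM with 10% FCS, 2 mM L-glutamine, penicillin G, streptomycin, gentamicin. Compound stocks in DMSO/H2O (1:9). Exposure 72 h at 37 °C, air/CO2 95:5; growth read colorimetrically by neutral red uptake of living cells, relative to untreated cells.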

Structure (SMILES)	IC50 [1] [µM]	IC50 [2] [µM]
COc1cc2c(cc1O)CC[N+]1([O-])Cc3cc(OC)c(OC)cc3C[C@@H]21 (stereo partly drawn)	4.2	> 28
COc1c(O)cc2c3c(cc4ccccc4c13)NC2=O [ARISTOLACTAM AII]	> 37	> 37
COc1cc2c(cc1O)CC[n+]1cc3cc(OC)c(OC)cc3cc1-2 [DEHYDRODISCRETINE]	0.9	> 29
COc1ccc2c(c1OC)C[C@H]1NCCc3c(OC)c4c(c-2c31)OCO4 [DESMOROSTRATINE]	3.6	2.4
COc1cc2c(cc1O)CCN1Cc3cc(OC)c(OC)cc3C[C@@H]21 [DISCRETINE]	1.6	> 29
CC(=O)O[C@@]12CO[C@@H]1C[C@H](O)[C@@]1(C)C(=O)[C@H](O)C3=C(C)[C@@H](OC(=O)[C@H](O)[C@@H](NC(=O)OC(C)(C)C)c4ccccc4)C[C@@](O)([C@@H](OC(=O)c4ccccc4)[C@H]21)C3(C)C [DOCETAXEL]		0.0002
COc1cc2c(cc1OC)-c1c(OC)c(O)cc3c1[C@H](C2)N(C)CC3 [PREDICENTRINE]	27.8	> 29

From ChEMBL document CHEMBL1151723, “Antiplasmodial alkaloids from Desmos rostrata” (J Nat Prod, 2008)
